Test results reported in PubChem BioAssay.
Active and inactive are the calls of the source.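 How the source made its calls, unless noted: active means inhibition above 20% together with a positive visual image hit; inconclusive means visual image hit but inhibition not above 20%; inactive means no visual image hit.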

Legend:
[1] = inhibitors of TNFa-induced NFkB p65 translocation, primary screen, imaging, HUVEC, MLSMR starter and 10KST1 sets (AID 438); details: HUVEC TNFa-induced p65 nuclear translocation; cell count: measured here: nuclei count (cytotoxicity indicator), at 2.08 µM; inhibition: at 2 µM, stronger effect = higher value, 0% TNFa-plus-vehicle, 100% no-TNFa wells;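 further: compound added about 3h40 before a 20 min TNFalpha stimulation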;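 on inhibition: signal is the nuclear over cytoplasmic p65 intensity ratio per well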
[2] = inhibitors of mutant huntingtin aggregation, primary screen, imaging, exon1htt(103Q)mCFP cells, high-content imaging (AID 483;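 active means visual image review flags a hit and inhibition of aggregation exceeds 20%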;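 further: compound exposure lasted 3 days before fixation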;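 on nuclei count: percent of the per-plate median nuclei count of sample wells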); details: exon1htt(103Q)mCFP cell line, aggregate imaging, at 2 µM; inhibition of aggregation: stronger effect = higher value; nuclei count: measured here: cell count, toxicity
[3] = inhibitors of E-selectin induction by TNFa, primary screen, imaging, HUVEC, immunofluorescence, MLSMR starter and 10KST1 sets (AID 487;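 active means visually confirmed hit in the image check and inhibition above 20%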;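 on inhibition: signal is fraction of cell area covered by stained E-selectin grains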;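 on nuclei count: 100% = median nuclei count of all wells on the same plate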); details: HUVEC TNFalpha-induced E-selectin immunofluorescence imaging, at 2 µM; inhibition: stronger effect = higher value; nuclei count: measured here: cell number, toxicity
[4] = target: Voltage-gated potassium channel subunit beta-2 (Rattus norvegicus) (UniProt P62483); test: KvBeta enzyme negative modulators, primary screen, biochemical, NADPH fluorescence (AID 622;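 active means fluorescence slope higher than the sample average by over 3 SD, cut at about -0.22 in these data, passing the limit was not always enough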;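 further: slope of raw intensity against log time taken from 70 to 1610 s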); details: recombinant KvBeta, 4-cyanobenzaldehyde reduction, at 10 µM, stronger effect = higher value
[5] = target: Voltage-gated potassium channel subunit beta-2 (Rattus norvegicus) (UniProt P62483); test: KvBeta positive modulators, primary screen, biochemical, NADPH fluorescence (AID 623;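 active means NADPH fluorescence slope more negative than the mean of all samples by about 3 SD, 99.7% confidence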;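 further: fluorescence intensity change per second fitted from 20 to 320 s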); details: Recombinant KvBeta, NADPH fluorescence decrease slope, 10 min; at 10 µM; stronger effect = lower value
[6] = target: Muscarinic acetylcholine receptor M4 (Homo sapiens) (UniProt P08173); test: compounds altering M4/GIRK thallium flux, either direction, primary screen, M4 allosteric agonist project, cell-based, HEK293 M4/GIRK, BTC-AM (AID 625;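 active means fluorescence slope after compound addition differing from the mean of all tested samples at 99.7% confidence, mostly higher but some lower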;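 further: thallium influx through GIRK channels coupled to M4 in HEK293 cells with BTC-AM dye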); details: at 10 µM, actives lie on both sides
Procedure, shortened: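 System: HEK293 cells with M4 receptor and GIRK channels | Incubation: Cells overnight at 37 °C, BTC-AM loading 1 h, reads 2 min total | Technique: Kinetic BTC-AM fluorescence sampled at 1 Hz, 10 s pre-addition baseline | Measure: Post-addition slope, 15–24 s, of baseline-normalized fluorescence | Control set: Carbachol positive, DMSO negative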

[7] = inhibitors of Sendai virus-induced IRF3 signaling, primary screen, TLR/RLR signaling modifier project, cell-based, Sendai virus stimulus, luciferase, 10K MLSCN set (AID 602276;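 active means inhibition at or above 50% at 10 µM; inactive means inhibition below 50%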;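 further: firefly luciferase from ISG56 promoter only with Renilla not read in this screen; 0% = Sendai virus plus DMSO and 100% = medium plus DMSO without virus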); details: HEK293 RL24 IRF3 luciferase reporter, at 10 µM, stronger effect = higher value
[8] = inhibitors of poly I:C-induced TLR3 signaling, primary screen, cell-based, poly I:C stimulus, luciferase, 10K MLSCN set (AID 602277;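 active means inhibition of the reporter signal at or above 50%; inactive means inhibition below 50%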); details: HEK293-TLR3 RL24 IRF3 luciferase reporter, at 10 µM, stronger effect = higher value

Sequence of Muscarinic acetylcholine receptor M4 (Homo sapiens) (P08173 whole entry, looked up): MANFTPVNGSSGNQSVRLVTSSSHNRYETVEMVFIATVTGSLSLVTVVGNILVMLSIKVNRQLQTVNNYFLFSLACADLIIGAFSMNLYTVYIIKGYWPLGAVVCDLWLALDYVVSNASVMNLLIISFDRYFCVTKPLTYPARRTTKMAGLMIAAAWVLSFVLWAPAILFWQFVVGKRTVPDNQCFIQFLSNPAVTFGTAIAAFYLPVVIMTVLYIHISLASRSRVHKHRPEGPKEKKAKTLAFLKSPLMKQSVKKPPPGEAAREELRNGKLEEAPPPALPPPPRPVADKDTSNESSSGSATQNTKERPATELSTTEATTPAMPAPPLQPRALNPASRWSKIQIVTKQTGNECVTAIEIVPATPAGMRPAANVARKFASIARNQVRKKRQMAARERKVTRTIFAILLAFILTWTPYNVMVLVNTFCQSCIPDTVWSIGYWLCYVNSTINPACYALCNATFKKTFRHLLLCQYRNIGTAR
Sequence of Voltage-gated potassium channel subunit beta-2 (Rattus norvegicus) (P62483 whole entry, looked up): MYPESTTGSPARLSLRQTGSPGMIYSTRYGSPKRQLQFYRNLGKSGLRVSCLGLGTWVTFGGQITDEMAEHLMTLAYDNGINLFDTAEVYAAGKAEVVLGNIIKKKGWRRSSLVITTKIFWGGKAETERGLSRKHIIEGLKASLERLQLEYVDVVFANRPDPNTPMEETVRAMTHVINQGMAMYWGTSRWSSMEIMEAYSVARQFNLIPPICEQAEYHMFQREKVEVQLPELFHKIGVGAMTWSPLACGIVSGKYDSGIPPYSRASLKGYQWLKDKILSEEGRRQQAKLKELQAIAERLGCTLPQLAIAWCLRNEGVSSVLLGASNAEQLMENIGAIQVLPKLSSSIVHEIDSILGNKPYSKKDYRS

Compound | cell count [1] | inhibition [1] | inhibition of aggregation [2] | nuclei count [2] [%] | inhibition [3] | nuclei count [3] [%] | fluorescence slope [4] | NADPH fluorescence slope [5] | fluorescence slope [6] | inhibition [7] | inhibition [8]
CCC(Sc1ccc(C(=O)O)cc1)C(=O)O (stereo not drawn) | 319 | -1.8% (inactive) | -13.8% (inactive) | 110 | -40.5% (inactive) | 109 | -0.566 (inactive) | -2.4e-05 (inactive) | 0.0053 (inactive) | 1.75% (inactive) | 7.14% (inactive)
O=C(NCc1ccco1)C1CCN(C(=O)c2cc3sccc3n2Cc2ccc(F)cc2)CC1 | 571 | -16.7% (inactive) | -0.6% (inactive) | 122 | -27.8% (inactive) | 101 | -0.381 (inactive) | -4.5e-05 (inactive) | 0.00956 (inactive) | 17.8% (inactive) | 27.2% (inactive)
CCN1C(=O)/C(=C/N2CCc3ccccc32)SC1=S | 382 | 1.8% (inactive) | -22.3% (inactive) | 117 | -1.2% (inactive) | 100 | -0.403 (inactive) | -2.8e-05 (inactive) | 0.00654 (inactive) | -26.3% (inactive) | -99.1% (inactive)
CC(C)NC(=O)c1ccccc1NC(=O)c1ccccc1N(C)S(C)(=O)=O | 554 | 25% (inactive) | 6.8% (inactive) | 104 | -155% (inactive) | 101 | -0.456 (inactive) | -5.7e-05 (inactive) | 0.00572 (inactive) | 10.6% (inactive) | 13.7% (inactive)
Cc1ccc2c(COn3nnc4ccc(S(=O)(=O)N(C)C)cc43)cc(=O)oc2c1C | 702 | 5.3% (inactive) | 16.4% (inactive) | 96.2 | 30.2% (inactive) | 94.7 | -0.543 (inactive) | -6.4e-05 (inactive) | 0.00895 (inactive) | -1.62% (inactive) | 10.1% (inactive)
CCOc1ccc(C(=O)N(CN2CCCC2=O)c2ccc(C)cc2)cc1 | 385 | -1.4% (inactive) | -14.5% (inactive) | 118 | 14.5% (inactive) | 84 | -0.53 (inactive) | -5.9e-05 (inactive) | 0.0056 (inactive) | -0.0171% (inactive) | -43.9% (inactive)
Cc1ccccc1NC(=O)c1ccccc1 | 373 | 1.7% (inactive) | 13.2% (inactive) | 104 | -49.6% (inactive) | 110 | -0.469 (inactive) | 2.1e-05 (inactive) | 0.00509 (inactive) | 1.39% (inactive) | -13% (inactive)
CCn1c(=O)cc(SCC(=O)Nc2cccnc2)c2ccccc21 | 369 | -8.6% (inactive) | 4.3% (inactive) | 101 | -15.9% (inactive) | 116 | -0.463 (inactive) | 2.2e-05 (inactive) | 0.00646 (inactive) | 2.11% (inactive) | -5.54% (inactive)
